In ChEMBL document CHEMBL1255566, “Rigid analogues of the α2-adrenergic blocker atipamezole: small changes, big consequences” (J Med Chem, 2010):

How the values were obtained:
Mus musculus [1] = assay: Antihypothermic activity in ip dosed NMRI mouse assessed as inhibition of guanabenz-induced hypothermia administered 5 mins before guanabenz challenge measured after 25 mins; assay type: functional
Outline: (§1)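 Mice got the compound by intraperitoneal injection or oral gavage before guanabenz challenge, and reversal of guanabenz-induced hypothermia was scored. Five animals were tested per dose. ED50 is the dose giving an inhibitory effect in 50% of guanabenz-treated animals, with 95% confidence limits.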

[2] = target: T1, Alpha-2B adrenergic receptor (Homo sapiens, UniProt P18089); assay: Displacement of [3H]-RX821002 from human adrenergic alpha2B receptor expressed in rat C6 cells after 120 mins by liquid scintillation counting; assay type: cell-based
T1 sequence (P18089 whole entry): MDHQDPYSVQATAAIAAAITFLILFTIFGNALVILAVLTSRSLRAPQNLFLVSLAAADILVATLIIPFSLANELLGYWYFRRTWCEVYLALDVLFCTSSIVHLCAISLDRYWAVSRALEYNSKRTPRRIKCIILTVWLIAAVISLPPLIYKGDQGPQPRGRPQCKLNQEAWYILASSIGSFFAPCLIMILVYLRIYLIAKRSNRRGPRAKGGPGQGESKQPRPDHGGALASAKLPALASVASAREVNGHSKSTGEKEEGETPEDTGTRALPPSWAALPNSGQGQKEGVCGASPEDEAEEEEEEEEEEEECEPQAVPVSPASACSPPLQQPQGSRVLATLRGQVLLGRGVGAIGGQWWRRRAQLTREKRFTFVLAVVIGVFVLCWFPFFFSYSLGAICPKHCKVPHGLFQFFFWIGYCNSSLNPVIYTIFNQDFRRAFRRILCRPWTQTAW

Mus musculus [3] = assay: Ratio of ED50 for santihypothermic activity in po dosed NMRI mouse to ED50 for antihypothermic activity in ip dosed NMRI mouse; assay type: functional
Outline: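 Guanabenz-induced hypothermia in mice, five animals per dose. ED50 (the dose inhibiting hypothermia in 50% of guanabenz-treated animals) was obtained after oral gavage and after intraperitoneal injection, and the ratio po/ip was then calculated.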

Mus musculus [4] = assay: Antihypothermic activity in po dosed NMRI mouse assessed as inhibition of guanabenz-induced hypothermia administered 35 mins before guanabenz challenge measured after 25 mins; assay type: functional; outline: as §1
[5] = target: T2, Alpha-2A adrenergic receptor (Homo sapiens) (UniProt P08913); assay: Antagonist activity at human adrenergic alpha2A receptor expressed in CHO cells assessed as inhibition of adrenaline-induced [35S]GTPgammaS binding after 30 mins by scintillation counting; assay type: functional, cell-based
T2 sequence (whole entry): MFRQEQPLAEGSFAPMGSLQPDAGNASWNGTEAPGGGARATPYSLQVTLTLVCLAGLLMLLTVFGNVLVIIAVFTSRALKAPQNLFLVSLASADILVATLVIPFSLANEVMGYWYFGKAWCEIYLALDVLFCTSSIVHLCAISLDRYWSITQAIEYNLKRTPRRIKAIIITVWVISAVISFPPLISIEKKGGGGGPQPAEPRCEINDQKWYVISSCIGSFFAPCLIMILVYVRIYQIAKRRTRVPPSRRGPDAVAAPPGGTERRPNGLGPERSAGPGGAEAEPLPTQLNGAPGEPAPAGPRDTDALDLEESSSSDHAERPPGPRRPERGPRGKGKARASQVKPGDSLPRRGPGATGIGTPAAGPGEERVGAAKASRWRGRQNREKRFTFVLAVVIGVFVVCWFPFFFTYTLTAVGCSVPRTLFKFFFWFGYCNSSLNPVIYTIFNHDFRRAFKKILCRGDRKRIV
Outline: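 Inhibition of adrenaline-stimulated [35S]GTPγS binding in CHO cells expressing human α2A receptors. Compounds were also run alone to check for any stimulation of [35S]GTPγS binding. Antagonist potency is reported as pKB, taken as the potency that inhibits 50% of adrenaline-induced binding.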

[6] = target: T3, Alpha-1B adrenergic receptor (Homo sapiens, UniProt P35368); assay: Displacement of [3H]-prazosin from human adrenergic alpha-1b receptor expressed in CHO cells after 120 mins by liquid scintillation counting; assay type: cell-based
T3 sequence (P35368 whole entry): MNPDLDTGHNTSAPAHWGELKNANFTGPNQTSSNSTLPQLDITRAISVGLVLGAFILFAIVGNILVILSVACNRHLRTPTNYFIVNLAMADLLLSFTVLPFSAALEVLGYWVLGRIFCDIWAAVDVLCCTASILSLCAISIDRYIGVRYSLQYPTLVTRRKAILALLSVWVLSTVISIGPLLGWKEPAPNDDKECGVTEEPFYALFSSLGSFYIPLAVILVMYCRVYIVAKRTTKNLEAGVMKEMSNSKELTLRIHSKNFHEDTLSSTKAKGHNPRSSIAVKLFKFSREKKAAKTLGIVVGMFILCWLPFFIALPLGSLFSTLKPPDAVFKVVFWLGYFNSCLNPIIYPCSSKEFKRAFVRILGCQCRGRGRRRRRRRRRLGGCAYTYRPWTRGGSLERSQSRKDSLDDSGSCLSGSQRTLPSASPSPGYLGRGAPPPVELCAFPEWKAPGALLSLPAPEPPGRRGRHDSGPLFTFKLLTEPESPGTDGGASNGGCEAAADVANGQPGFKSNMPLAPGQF
Outline: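 Competition binding at human α1b receptors stably expressed in CHO cells. Affinity values are means ± SEM of at least two experiments, each in duplicate.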

[7] = target: T4, Alpha-2A adrenergic receptor (Homo sapiens, UniProt P08913); assay: Displacement of [3H]-RX821002 from human adrenergic alpha2A receptor expressed in rat C6 cells after 120 mins by liquid scintillation counting; assay type: cell-based
T4 sequence (P08913 whole entry): T2 sequence (whole entry)
Outline: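 Competition binding at human α2A receptors expressed in C6 glial cells. Affinity values are means ± SEM of at least two experiments, each in duplicate.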

[8] = target: T5, Alpha-2C adrenergic receptor (Homo sapiens, UniProt P18825); assay: Displacement of [3H]-RX821002 from human adrenergic Alpha-2C receptor expressed in rat C6 cells after 120 mins by liquid scintillation counting; assay type: cell-based
T5 sequence (P18825 whole entry): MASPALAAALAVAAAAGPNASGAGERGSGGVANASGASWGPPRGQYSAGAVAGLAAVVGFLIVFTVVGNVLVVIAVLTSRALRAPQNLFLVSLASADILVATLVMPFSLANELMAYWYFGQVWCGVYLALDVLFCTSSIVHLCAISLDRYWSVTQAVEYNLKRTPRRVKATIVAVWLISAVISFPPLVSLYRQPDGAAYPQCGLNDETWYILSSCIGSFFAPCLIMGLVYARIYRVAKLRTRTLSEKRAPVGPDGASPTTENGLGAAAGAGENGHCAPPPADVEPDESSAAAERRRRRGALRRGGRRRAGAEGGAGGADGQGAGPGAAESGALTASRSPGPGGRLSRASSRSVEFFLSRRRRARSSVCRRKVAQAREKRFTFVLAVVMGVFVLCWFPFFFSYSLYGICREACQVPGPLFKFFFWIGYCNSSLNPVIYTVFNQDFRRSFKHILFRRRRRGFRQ

[9] = Mus musculus, NMRI, ip, read-out: ED50
[10] = Mus musculus, NMRI, po, read-out: ED50

Row | SMILES | ED50 (Mus musculus [1]; [9]) | Ki [2] | Ratio ED50 (Mus musculus [3]) | ED50 (Mus musculus [4]; [10]) | pKb [5] | Ki [6] | Ki [7] | Ki [8] | ED50 (Mus musculus [1]) | ED50 (Mus musculus [4])
1 | CC1(C)C2c3ccccc3C[C@@]21c1c[nH]cn1 (single isomer, unassigned) | 0.07 mg/kg | 1.15 nM | 6.7 | 0.47 mg/kg | 8.97 | 178 nM | 1.07 nM | 1.17 nM |  | 
2 | CCC[C@H]1[C@@H]2c3ccccc3C[C@]12c1c[nH]cn1 | 0.1 mg/kg | 0.347 nM | 3.3 | 0.33 mg/kg | 9.24 | 3.55 nM | 0.407 nM | 0.437 nM |  | 
3 | CO[C@H]1c2ccccc2[C@H]2C[C@]21c1c[nH]cn1 (stereo in doubt; (-)-3) [listing 1 of 2 here] |  | 145 nM |  |  |  | 1780 nM | 55 nM | 195 nM |  | 
4 | CO[C@@H]1c2ccccc2[C@H]2C[C@]21c1cnc[nH]1 (relative stereo) |  | 24 nM |  |  |  | 912 nM | 11.7 nM | 66.1 nM |  | 
5 | C[C@H]1[C@@H]2c3ccccc3C[C@]12c1c[nH]cn1 | 0.06 mg/kg | 0.204 nM | 3.2 | 0.19 mg/kg | 9.67 | 33.1 nM | 0.174 nM | 0.295 nM |  | 
6 | C[C@H]1c2ccccc2[C@H]2C[C@]21c1c[nH]cn1 (relative stereo) | 0.006 mg/kg |  | 1.5 | 0.009 mg/kg | 9.54 |  |  |  |  | 
7 | c1ccc2c(c1)[C@H]1C[C@@]1(c1c[nH]cn1)C21CC1 (stereo in doubt; 10) [listing 1 of 2 here] |  | 3.72 nM | 3.7 |  |  | 14.8 nM | 0.603 nM | 2.69 nM | 0.06 mg/kg | 
8 | CO[C@@H]1c2ccccc2[C@H]2C[C@]21c1c[nH]cn1 (relative stereo) |  |  |  |  | 6.9 |  |  |  |  | 
9 | c1ccc2c(c1)[C@H]1C[C@@]1(c1c[nH]cn1)C21CC1 (stereo in doubt; (+)-10) [listing 1 of 2 here] |  | 1.91 nM | 2.8 |  |  | 18.2 nM | 0.331 nM | 2.14 nM | 0.08 mg/kg | 0.22 mg/kg
10 | CCC1(c2cnc[nH]2)Cc2ccccc2C1 [ATIPAMEZOLE] |  | 2.24 nM |  |  |  | 1950 nM | 1.86 nM | 4.17 nM |  | 
11 | C[C@H]1c2ccccc2[C@H]2C[C@]21c1cnc[nH]1 (relative stereo) |  | 0.692 nM |  |  |  | 6.17 nM | 0.219 nM | 0.537 nM |  | 
12 | CO[C@H]1c2ccccc2[C@H]2C[C@]21c1c[nH]cn1 (stereo in doubt; (+)-3) [listing 1 of 2 here] |  | 2.82 nM | 2.3 |  |  | 63.1 nM | 0.562 nM | 1.95 nM | 0.03 mg/kg | 0.07 mg/kg
13 | CC[C@H]1[C@@H]2c3ccccc3C[C@]12c1c[nH]cn1 |  | 0.182 nM |  |  |  | 16.6 nM | 0.138 nM | 0.17 nM |  | 
14 | c1ccc2c(c1)[C@H]1C[C@@]1(c1c[nH]cn1)C21CC1 (stereo in doubt; (-)-10) [listing 1 of 2 here] |  | 6.76 nM | 10.4 |  |  | 97.7 nM | 3.89 nM | 20.4 nM | 0.18 mg/kg | 1.87 mg/kg
15 | CCCO[C@H]1c2ccccc2[C@H]2C[C@]21c1cnc[nH]1 (relative stereo) |  | 6.46 nM |  |  |  | 11.5 nM | 3.98 nM | 1.55 nM |  | 
16 | CO[C@H]1c2ccccc2[C@H]2C[C@]21c1c[nH]cn1 (stereo in doubt; (-)-3) [listing 2 of 2 here] |  |  |  |  | 6.44 |  |  |  |  | 
17 | c1ccc2c(c1)C[C@]1(c3c[nH]cn3)C[C@H]21 (stereo in doubt; (-)-1) [listing 1 of 2 here] |  |  |  |  | 10.2 |  |  |  |  | 
18 | CO[C@H]1c2ccccc2[C@H]2C[C@]21c1c[nH]cn1 (relative stereo) [listing 1 of 2 here] |  | 7.76 nM | 3.1 |  |  | 102 nM | 1.74 nM | 5.75 nM | 0.09 mg/kg | 0.28 mg/kg
19 | CO[C@H]1c2ccccc2[C@H]2C[C@]21c1c[nH]cn1 (stereo in doubt; (+)-3) [listing 2 of 2 here] |  |  |  |  | 8.54 |  |  |  |  | 
20 | CO[C@H]1c2ccccc2[C@H]2C[C@]21c1c[nH]cn1 (relative stereo) [listing 2 of 2 here] |  |  |  |  | 8.28 |  |  |  |  | 
21 | CC(C)O[C@H]1c2ccccc2[C@H]2C[C@]21c1c[nH]cn1 (relative stereo) |  | 11.7 nM |  |  | 6.88 | 316 nM | 45.7 nM | 89.1 nM |  | 
22 | c1ccc2c(c1)[C@H]1C[C@@]1(c1c[nH]cn1)C21CC1 (stereo in doubt; 10) [listing 2 of 2 here] |  |  |  |  | 9.05 |  |  |  |  | 
23 | c1ccc2c(c1)C[C@]1(c3c[nH]cn3)C[C@H]21 (stereo in doubt; 1) [listing 1 of 2 here] |  |  |  |  | 9.78 |  |  |  |  | 
24 | c1ccc2c(c1)[C@H]1C[C@@]1(c1c[nH]cn1)C21CC1 (stereo in doubt; (+)-10) [listing 2 of 2 here] |  |  |  |  | 8.88 |  |  |  |  | 
25 | CCCO[C@H]1c2ccccc2[C@H]2C[C@]21c1c[nH]cn1 (relative stereo) | 0.29 mg/kg |  | 0.4 | 0.12 mg/kg | 8.16 |  |  |  |  | 
26 | c1ccc2c(c1)[C@H]1C[C@@]1(c1c[nH]cn1)C21CC1 (stereo in doubt; (-)-10) [listing 2 of 2 here] |  |  |  |  | 7.75 |  |  |  |  | 
27 | c1ccc2c(c1)C[C@]1(c3c[nH]cn3)C[C@H]21 (stereo in doubt; 1) [listing 2 of 2 here] |  | 0.115 nM | 4 |  |  | 1.32 nM | 0.0692 nM | 0.178 nM | 0.03 mg/kg | 0.12 mg/kg
28 | c1ccc2c(c1)C[C@]1(c3c[nH]cn3)C[C@H]21 (stereo in doubt; (-)-1) [listing 2 of 2 here] |  | 0.11 nM | 5 |  |  | 1.05 nM | 0.0282 nM | 0.129 nM | 0.008 mg/kg | 0.04 mg/kg
